Laboratory results published in ChEMBL document CHEMBL3872215, “Optimization and biological evaluation of aminopyrimidine-based IκB kinase β inhibitors with potent anti-inflammatory effects” (Eur J Med Chem, 2016).
Active and inactive are the calls of the source. No cut-off for these calls is given here.

How the values were obtained:
[1] = biological target: T1, Inhibitor of nuclear factor kappa-B kinase subunit beta (Homo sapiens, UniProt O14920); test: Inhibition of IKKbeta (unknown origin)
T1 sequence (O14920 whole entry): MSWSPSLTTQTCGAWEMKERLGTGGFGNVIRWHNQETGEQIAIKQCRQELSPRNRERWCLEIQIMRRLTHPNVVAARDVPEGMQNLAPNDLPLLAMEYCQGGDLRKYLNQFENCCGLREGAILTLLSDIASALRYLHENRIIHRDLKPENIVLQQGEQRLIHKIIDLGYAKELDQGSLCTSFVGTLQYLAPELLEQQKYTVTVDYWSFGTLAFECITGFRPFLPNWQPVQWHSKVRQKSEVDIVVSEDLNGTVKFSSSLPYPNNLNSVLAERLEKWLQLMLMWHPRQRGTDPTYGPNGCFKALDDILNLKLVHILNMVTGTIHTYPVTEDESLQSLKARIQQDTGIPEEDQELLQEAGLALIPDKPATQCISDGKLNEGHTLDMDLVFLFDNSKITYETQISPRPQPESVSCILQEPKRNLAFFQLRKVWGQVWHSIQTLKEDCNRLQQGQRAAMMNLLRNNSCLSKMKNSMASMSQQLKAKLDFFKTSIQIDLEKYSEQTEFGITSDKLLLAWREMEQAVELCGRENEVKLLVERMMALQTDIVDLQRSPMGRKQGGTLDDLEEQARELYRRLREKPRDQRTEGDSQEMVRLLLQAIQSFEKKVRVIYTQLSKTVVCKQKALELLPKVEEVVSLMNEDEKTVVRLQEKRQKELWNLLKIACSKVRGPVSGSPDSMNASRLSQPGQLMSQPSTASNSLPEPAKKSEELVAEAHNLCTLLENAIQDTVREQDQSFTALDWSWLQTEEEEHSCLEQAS

[2] = tested on: RAW264.7; test: Antiinflammatory activity against mouse RAW264.7 cells assessed as inhibition of LPS induced nitrite accumulation at 1 to 5 uM preincubated for 6 hrs followed by LPS challenge measured after 18 hrs by Griess reagent based assay; format: functional, cell-based
Method in brief: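 Cells seeded at 1 × 10^5 cells/ml and grown 24 h, then pretreated 6 h with compound at 1, 2 or 5 µM. LPS 100 ng/ml added for a further 18 h. NO production read as nitrite in the culture medium and compared with the negative control.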

[3] = Lipophilicity, logD of the compound at pH 7.4; format: physicochemical; settings: buffer
[4] = tested on: RAW264.7; test: Antiinflammatory activity against mouse RAW264.7 cells assessed as inhibition of LPS induced SiCAM-1 production at 5 uM preincubated for 6 hrs followed by LPS challenge measured after 18 hrs; format: functional, cell-based
Method in brief: (§1)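 Cells cultured in DMEM with 10% FBS and 1% penicillin/streptomycin, pretreated 6 h with compound at 5 µM, then LPS 100 ng/ml for 18 h. Lysates mixed with antibody cocktail and incubated overnight on a blocked mouse cytokine array membrane, then streptavidin-HRP with chemiluminescent detection. Relative protein expression taken from densitometry of scanned images.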

[5] = biological target: T2, Inhibitor of nuclear factor kappa-B kinase subunit beta (Mus musculus) (UniProt O88351); test: Inhibition of LPS induced IKKbeta-mediated NF-kappa-B p65 nuclear translocation in mouse RAW264.7 cells at 5 uM preincubated for 6 hrs followed by LPS challenge measured after 30 mins by DAPI staining based confocal laser scanning microscopic method; format: cell-based
T2 sequence (whole entry): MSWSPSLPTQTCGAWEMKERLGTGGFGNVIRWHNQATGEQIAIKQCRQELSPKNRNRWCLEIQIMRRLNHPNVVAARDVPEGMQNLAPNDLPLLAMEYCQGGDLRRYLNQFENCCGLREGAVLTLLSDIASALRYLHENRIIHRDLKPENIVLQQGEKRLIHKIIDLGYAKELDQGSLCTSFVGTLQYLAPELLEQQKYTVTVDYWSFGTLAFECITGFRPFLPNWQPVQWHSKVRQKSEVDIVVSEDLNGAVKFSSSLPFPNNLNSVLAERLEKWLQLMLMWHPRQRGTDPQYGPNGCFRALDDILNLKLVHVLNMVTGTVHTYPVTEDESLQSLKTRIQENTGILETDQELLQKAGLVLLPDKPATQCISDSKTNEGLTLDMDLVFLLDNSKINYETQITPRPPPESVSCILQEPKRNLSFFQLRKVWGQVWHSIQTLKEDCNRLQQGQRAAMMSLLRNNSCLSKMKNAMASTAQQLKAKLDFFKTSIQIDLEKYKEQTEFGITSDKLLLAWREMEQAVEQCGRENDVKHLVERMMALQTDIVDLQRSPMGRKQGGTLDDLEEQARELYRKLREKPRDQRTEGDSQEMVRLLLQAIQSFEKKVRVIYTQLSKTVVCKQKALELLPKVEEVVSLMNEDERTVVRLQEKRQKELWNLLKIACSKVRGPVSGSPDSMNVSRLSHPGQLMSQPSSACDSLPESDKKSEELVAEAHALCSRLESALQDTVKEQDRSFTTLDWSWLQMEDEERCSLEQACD
Method in brief: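 Pretreatment 6 h with 5 µM compound, then LPS 100 ng/ml for 30 min. Cells fixed in acetone:methanol 1:1 for 10 min, blocked 1 h at room temperature, and incubated overnight at 4 °C with p-NF-κB antibody (1:50). RITC secondary (1:100) applied 1 h, nuclei stained with DAPI, and slides imaged by confocal laser scanning microscopy.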

[6] = tested on: RAW264.7; test: Antiinflammatory activity against mouse RAW264.7 cells assessed as inhibition of LPS induced I-TAC production at 5 uM preincubated for 6 hrs followed by LPS challenge measured after 18 hrs; format: functional, cell-based; method in brief: as §1
[7] = biological target: T2, Inhibitor of nuclear factor kappa-B kinase subunit beta (Mus musculus); test: Inhibition of LPS-induced IKKbeta-mediated NF-kappa-B p65 phosphorylation in mouse RAW264.7 cells preincubated for 6 hrs followed by LPS challenge measured after 30 mins by ELISA method; format: cell-based
Method in brief: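 Cells exposed 6 h to compound at 1, 2 and 5 µM, then LPS 100 ng/ml for 30 min. Cytoplasmic phospho-NF-κB p65 measured with an ELISA kit, following the kit instructions.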

[8] = tested on: RAW264.7; test: Antiinflammatory activity against mouse RAW264.7 cells assessed as inhibition of LPS induced nitric oxide synthase synthesis preincubated for 6 hrs followed by LPS challenge by western blot method; format: functional, cell-based
[9] = biological target: T2, Inhibitor of nuclear factor kappa-B kinase subunit beta (Mus musculus); test: Inhibition of LPS-induced IKKbeta phosphorylation in mouse RAW264.7 cells preincubated for 6 hrs followed by LPS challenge measured after 30 mins by Western blot method
[10] = tested on: RAW264.7; test: Antiinflammatory activity against mouse RAW264.7 cells assessed as inhibition of LPS induced IL-1alpha production at 5 uM preincubated for 6 hrs followed by LPS challenge measured after 18 hrs; format: functional, cell-based; method in brief: as §1
[11] = tested on: RAW264.7; test: Antiinflammatory activity against mouse RAW264.7 cells assessed as inhibition of LPS induced IL-6 production preincubated for 6 hrs followed by LPS challenge measured after 18 hrs by ELISA method; format: functional, cell-based
Method in brief: (§2)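 Cells plated at 4 × 10^5 per well and left to attach overnight, then pretreated 6 h with compound (1, 2 and 5 µM) before LPS 100 ng/ml for 18 h. IL-6 and TNF-α measured in cell-free supernatants with a mouse ELISA kit, following the kit instructions.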

[12] = tested on: RAW264.7; test: Antiinflammatory activity against mouse RAW264.7 cells assessed as inhibition of LPS induced TNF-alpha production preincubated for 6 hrs followed by LPS challenge measured after 18 hrs by ELISA method; format: functional, cell-based; method in brief: as §2
[13] = tested on: RAW264.7; test: Antiinflammatory activity against mouse RAW264.7 cells assessed as inhibition of LPS induced TIMP-1 production at 5 uM preincubated for 6 hrs followed by LPS challenge measured after 18 hrs; format: functional, cell-based; method in brief: as §1
[14] = biological target: T2, Inhibitor of nuclear factor kappa-B kinase subunit beta (Mus musculus); test: Inhibition of LPS-induced IKKbeta-mediated IkappaB-alpha phosphorylation in mouse RAW264.7 cells preincubated for 6 hrs followed by LPS challenge measured after 30 mins by Western blot method

Row | SMILES | IC50 [1] [nM] | also measured
1 | N#Cc1ccc(-c2ccnc(Nc3ccc(S(=O)(=O)NCCO)cc3)n2)cc1 | 111 | –
2 | CN(C)CCOc1ccc(-c2ccnc(Nc3ccc(S(N)(=O)=O)cc3)n2)cc1 | 79 | inhibition [2]: Active
3 | Cc1ccc(Nc2nccc(-c3ccc(Oc4ccccc4N)cc3)n2)cc1 | > 50000 | –
4 | N#Cc1cccc(-c2ccnc(Nc3ccc(S(=O)(=O)NCCO)cc3)n2)c1 | 190 | inhibition [2]: Active; logD [3]: 1.49
5 | N#Cc1ccc(-c2ccnc(Nc3ccc(S(N)(=O)=O)cc3)n2)cc1 | 58 | logD [3]: 3.81
6 | Nc1ccccc1Oc1ccc(-c2ccnc(Nc3ccc(Cl)cc3)n2)cc1 | 34100 | –
7 | CC(C)(C)OC(=O)NCCOc1ccc(-c2ccnc(Nc3ccc(S(N)(=O)=O)cc3)n2)cc1 | 138 | –
8 | CS(=O)(=O)c1ccc(Nc2nccc(-c3ccc(Oc4ccccc4N)cc3)n2)cc1 | 2700 | –
9 | Nc1ccccc1Oc1ccc(-c2ccnc(Nc3ccc(S(=O)(=O)Nc4nccs4)cc3)n2)cc1 | 1100 | –
10 | COC(=O)Nc1ccc(Nc2nccc(-c3ccc(Oc4ccccc4[N+](=O)[O-])cc3)n2)cc1 | > 20000 | –
11 | Nc1ccccc1Oc1ccc(-c2ccnc(Nc3ccc(S(N)(=O)=O)cc3)n2)cc1 | 97 | logD [3]: 3.29
12 | NCCOc1ccc(-c2ccnc(Nc3ccc(S(N)(=O)=O)cc3)n2)cc1 | 65 | inhibition [2]: Active; logD [3]: 1.39
13 | COc1ccc(Nc2nccc(-c3ccc(Oc4ccccc4N)cc3)n2)cc1 | 12000 | –
14 | Nc1ccccc1Oc1ccc(-c2ccnc(Nc3ccc4ncsc4c3)n2)cc1 | 4600 | –
15 | Nc1ccccc1Oc1ccc(-c2ccnc(Nc3cccc(S(N)(=O)=O)c3)n2)cc1 | 1600 | –
16 | CS(=O)(=O)Nc1ccc(Nc2nccc(-c3ccc(Oc4ccccc4[N+](=O)[O-])cc3)n2)cc1 | 320 | –
17 | CC(=O)Nc1ccc(Nc2nccc(-c3ccc(Oc4ccccc4N)cc3)n2)cc1 | 4200 | –
18 | N#Cc1ccc(Nc2nccc(-c3ccc(Oc4ccccc4N)cc3)n2)cc1 | 6200 | –
19 | NS(=O)(=O)c1ccc(Nc2nccc(-c3ccc(Oc4ccccc4[N+](=O)[O-])cc3)n2)cc1 | 34 | –
20 | CNS(=O)(=O)c1ccc(Nc2nccc(-c3ccc(Oc4ccccc4[N+](=O)[O-])cc3)n2)cc1 | 1100 | –
21 | NS(=O)(=O)c1ccc(Nc2nccc(-c3ccc(Cl)cc3)n2)cc1 | 19 | –
22 | CC(=O)c1ccc(Nc2nccc(-c3ccc(Oc4ccccc4N)cc3)n2)cc1 | 8100 | –
23 | CN(C)c1ccc(Nc2nccc(-c3ccc(Oc4ccccc4N)cc3)n2)cc1 | 28700 | –
24 | Nc1ccc(-c2ccnc(Nc3ccc(S(N)(=O)=O)cc3)n2)cc1 | 41 | inhibition [4]: Active; inhibition [5]: Active; inhibition [6]: Active; inhibition [7]: Dose-dependent effect; inhibition [2]: Active; inhibition [8]: Dose-dependent effect; inhibition [9]: Dose-dependent effect; inhibition [10]: Active; inhibition [11]: Dose-dependent effect; inhibition [12]: Dose-dependent effect; inhibition [13]: Active; inhibition [14]: Dose-dependent effect
25 | NS(=O)(=O)c1ccc(Nc2nccc(-c3ccc(Oc4ccccc4)cc3)n2)cc1 | 1520 | –
26 | NC(=O)c1ccc(Nc2nccc(-c3ccc(Oc4ccccc4N)cc3)n2)cc1 | 14200 | –
27 | CCOC(=O)Nc1ccc(Nc2nccc(-c3ccc(Oc4ccccc4[N+](=O)[O-])cc3)n2)cc1 | > 20000 | –
28 | Nc1ccc(-c2ccnc(Nc3ccc(S(=O)(=O)NCCO)cc3)n2)cc1 | 53 | inhibition [2]: Active; logD [3]: 0.58
29 | Nc1ccccc1Oc1ccc(-c2ccnc(Nc3ccccc3)n2)cc1 | 11800 | –
